Screening results from PubChem.
The list is not random: actives were taken first. Their share in the collection is about 2%.
NR2E3 ag-1 = activates human photoreceptor nuclear receptor NR2E3; Q9Y5X4; GST-NR2E3/biotin-RetCOR TR-FRET, 1536-well; inhibition of corepressor binding, % at 4.78 µM; actives 0.12% (n = 320,000);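 active means percent inhibition above the cutoff of mean plus 3 SD of all tested compounds, set per screening campaign, cut at about 20% in these data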;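 further: 0% = DMSO wells and 100% = biotin wells as full block of FRET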
Target sequence (Q9Y5X4 whole entry, looked up): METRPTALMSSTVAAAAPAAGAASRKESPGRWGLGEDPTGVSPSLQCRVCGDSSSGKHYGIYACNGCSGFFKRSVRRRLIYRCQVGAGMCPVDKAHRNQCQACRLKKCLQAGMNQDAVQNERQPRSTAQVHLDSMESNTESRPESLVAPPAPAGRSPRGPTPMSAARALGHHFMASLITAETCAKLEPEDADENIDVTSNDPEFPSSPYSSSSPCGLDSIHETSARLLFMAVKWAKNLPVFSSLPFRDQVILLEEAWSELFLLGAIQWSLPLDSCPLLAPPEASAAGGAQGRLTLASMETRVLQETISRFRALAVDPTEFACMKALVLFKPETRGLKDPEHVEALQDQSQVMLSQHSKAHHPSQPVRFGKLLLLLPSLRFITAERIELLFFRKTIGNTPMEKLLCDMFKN
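System: GST-tagged NR2E3 plus biotinylated RetCOR corepressor; Buffer or medium: pH 7.5 Tris-based buffer; Probe or stimulus: RetCOR corepressor, biotinylated, 7 nM; Doses: compound at 4.8 µM, single dose; Schedule: 5 h incubation at 4 °C; Technique: time-resolved FRET; Evaluation: percent inhibition of TR-FRET ratio; Replication: one well per compound, singlicate testing.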
NR2E3 ag-2 = human photoreceptor-specific nuclear receptor agonism. actives 0.35% (n = 360,000). AID 602229. CHO-S Gal4-NCOR/VP16-NR2E3 two-hybrid, luciferase. inhibition of corepressor binding, % at 3.98 µM;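 active means inhibition above the mean of all tested compounds plus 3 SD, cut at about 70% in these data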;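 further: 0% = DMSO with NR2E3 transfected cells and 100% = cells lacking NR2E3 construct; higher means lower luciferase signal from less NR2E3 corepressor binding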
Myeloid diff 2 = promotes myeloid progenitor differentiation | calls only at 10 µM | ER-HoxA9 myeloid progenitors, lysozyme-GFP differentiation, flow cytometry | actives 1% (n = 360,000);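 active means normalized GFP-positive differentiation at or above the plate's own cutoff, the solvent-only control mean plus 3 SD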;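 further: cells exposed to compound for four days before flow analysis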
FXN GAA850 act = increases GAA850 frataxin promoter reporter activity; HEK293 lucGAA850 FXN promoter luciferase reporter, 24 h; percent of 10 µM SAHA response; activation, % at 6 µM; actives 0.56% (n = 360,000); AID 540364;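 active means activation above the average of all compounds screened plus 3 SD, cutoff fixed separately per campaign, cut at about 7.5% in these data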;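 further: 0% = DMSO wells and 100% = 10 µM SAHA wells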
T cell modulator = T cell immune modulation candidate | 2C CD8+ T cell-vesicle binding, flow cytometry; active compounds read low | actives 0.068% (n = 330,000) | response (vesicle binding), % at 7 µM;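 active means response, share of CD8 T cells binding vesicles, and their 90th percentile fluorescence all below set limits, cut at about 80% in these data, passing the limit was not always enough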;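 further: values below 100% mean blocked vesicle binding to the CD8+ T cells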
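Read-out – percent CD8+ FL2 mean versus row control · System – murine 2C transgenic CD8+ T lymphocytes · Times – 1.5 h cell–vesicle binding at 37 °C, then 20 min icy labelling · Control set – naked vesicles low, QL9 vesicles with vehicle high · Detection – cytometric PE anti-B7-1 and Alexa647 anti-CD8 signals after 1% paraformaldehyde fixation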
Myeloid diff CP1 = compounds promoting myeloid differentiation. shares compounds with Myeloid diff 2. ER-HoxA9 myeloid progenitors, GFP/Mac1 double-positive flow. calls only. actives 2% (n = 2,300). AID 651706;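 active means share of green or green-and-red cells above 9 and 9% in run 1 or 4 and 3% in run 2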
GFP autofluor = counter-screen for myeloid differentiation promoters: compound fluorescence | shares compounds with Myeloid diff 2 | ER-HoxA9 myeloid progenitors, no estrogen, GFP autofluorescence flow cytometry; vehicle wells 0%, positive control 100% | fluorescence response, % (test concentration not listed) | actives 7.4% (n = 2,300) | AID 651707;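 active means over 5% cells positive for green fluorescent reporter, or over 2% positive for both it and APC stain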;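 further: range taken on the double positive population between DMSO and positive control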
Active calls of the source: *; i = inactive; . = no result shown; + = active, no number.

SMILES | NR2E3 ag-1 | NR2E3 ag-2 | Myeloid diff 2 | FXN GAA850 act | T cell modulator | Myeloid diff CP1 | GFP autofluor
S=C1NCN(Cc2cccnc2)CN1 | 1 | 0 | i | 0 | 569 | . | .
O=c1cc(-c2ccc(O)cc2)oc2c1ccc1ccccc12 | -2 | 12 | i | -2 | 236 | . | .
CCn1c(SCc2nc3sc(C(=O)O)c(C)c3c(=O)[nH]2)nnc1-c1ccc(Cl)cc1 | 0 | -9 | . | 0 | 136 | . | .
Cc1ccc(Cc2c(-c3cccc(Br)c3)nc3c(C)cc(Br)cn23)cc1 | . | -31 | i | . | . | . | .
Cc1coc2c(C)c3oc(=O)c(CCC(=O)N4CCC(C(=O)NCCCC(=O)O)(c5ccccc5)CC4)c(C)c3cc12 | 4 | -34 | i | 0 | 238 | . | .
Cc1ccc(NC(=O)c2ccc([N+](=O)[O-])s2)cc1S(=O)(=O)N1CCOCC1 | . | 1 | + | -1 | 213 | i | 0
COc1ccc(NC(=O)N(C)C[C@H]2Oc3ccc(NC(=O)CCN4CCOCC4)cc3C(=O)N([C@H](C)CO)C[C@@H]2C)cc1 | . | -18 | i | -1 | 74 | i | 3
N#CC1=C(N)SC(N)=C(C#N)C1c1cccc(Oc2ccccc2)c1 | 15 | 30 | i | 2 | 355 | . | .
Cn1c(=O)c2c(SCC(=O)c3ccccc3)nc(C3CC3)nc2n(C)c1=O | 1 | -17 | i | 0 | 546 | i | 0
CCCc1cc(=O)oc2cc(C)cc(OCC(=O)Nc3cccnc3)c12 | -2 | -29 | i | -4 | 293 | . | .
O=S(=O)(c1cccc(Br)c1)N1CCN(c2ncnc3scc(-c4ccccc4)c23)CC1 | . | -37 | i | -1 | . | . | .
Cc1cccc(N2CCN(CC(O)COc3ccc4ccccc4c3)CC2)c1 (configuration not stated) | . | 17 | i | -1 | . | . | .
COc1cccc2sc(=NC(=O)CS(=O)(=O)c3ccc(Cl)cc3)n(C)c12 | 3 | 13 | + | -1 | 116 | i | 0
CCCN(C)C[C@@H]1OCCCC[C@@H](C)Oc2ccc(NS(=O)(=O)c3ccc(OC)cc3)cc2C(=O)N([C@H](C)CO)C[C@@H]1C | . | -3 | i | . | . | . | .
Cc1nc2ccccc2c2ncccc12 | -2 | -31 | i | 1 | 130 | . | .
CC(C)(C)C(=O)c1c(N)[nH]c(C(=O)c2ccccc2)c1-c1c(F)cccc1F | . | 9 | i | . | . | . | .
Cc1ncc([N+](=O)[O-])n1CCN1C(=O)c2ccccc2C1=O | 0 | 8 | i | 2 | 197 | . | .
Cn1c(-c2ccccc2)cc(=O)n1-c1ccccc1 | . | -16 | i | -2 | . | . | .
Cc1ccc(S(=O)(=O)N2C[C@H]3C(=O)C[C@@H](c4ccccc4)N(S(=O)(=O)c4ccccc4[N+](=O)[O-])[C@H]3C[C@H]2c2ccccc2)cc1 | . | -12 | + | . | . | i | 0
CC(C)[C@H](NS(=O)(=O)c1cccc(C(F)(F)F)c1)C(=O)OCC(=O)NC(=O)NCc1ccco1 | . | -24 | i | 0 | 673 | . | .
Cc1ccc(C(=O)/C=C/c2ccc(-c3ccccc3[N+](=O)[O-])o2)cc1 | 0 | 16 | . | -2 | 219 | i | 0
O=C(NCCc1ccccc1)C1CCCN1C(=O)Nc1ccc(F)cc1 (configuration not stated) | 3 | -11 | + | -1 | 390 | i | 0
Cc1cccc(N=CC=C2OC(C)(C)C(C)(C)O2)c1 | -1 | -26 | + | 1 | 239 | i | 0
O=C(NCC(=O)N(c1cccnc1)C(C(=O)NC1CCCC1)c1cccs1)c1ccco1 (configuration not stated) | -8 | -17 | i | 4 | 399 | i | 67*
Cc1ccc(C)c(OCCC(=O)OCC(=O)N2CCN(S(=O)(=O)c3ccc(Cl)cc3)CC2)c1 | 1 | -14 | i | 3 | 347 | . | .
SMILES | NR2E3 ag-1 | NR2E3 ag-2 | Myeloid diff 2 | FXN GAA850 act | T cell modulator | Myeloid diff CP1 | GFP autofluor
O=C(NC(=S)Nc1ccccc1O)c1cncc(Br)c1 | -1 | -69 | i | 4 | 198 | i | 10*
FC(F)(F)c1ccc(-n2ccnc2)nc1 | 2 | 15 | + | 1 | 230 | i | 0
CC1(Cc2cc(Cl)ccc2C(F)(F)F)C(=O)Nc2cc(F)ccc21 (configuration not stated) | . | -31 | i | 0 | . | . | .
CCC1NC(=O)c2cccnc2-n2c1nc1ccc(OC)cc1c2=O (configuration not stated) | . | -26 | i | -2 | . | . | .
Fc1ccc(C(c2nnnn2C2CCCC2)N2CCN(Cc3ccncc3)CC2)cc1 (configuration not stated) | -5 | 8 | + | 1 | 202 | i | 0
O=C(CSc1nnc(CNC(=O)c2ccco2)o1)Nc1cccc(C(F)(F)F)c1 | 0 | -14 | i | -1 | 218 | . | .
Cc1noc(C)c1S(=O)(=O)Nc1ccc2c(c1)C(=O)N([C@H](C)CO)C[C@H](C)[C@@H](CN(C)C(=O)CCCN(C)C)OCCCC[C@@H](C)O2 | . | -8 | i | 0 | . | i | 0
CCCCOC(=O)C(C#N)c1nc2ccccc2nc1N1CCN(Cc2ccc3c(c2)OCO3)CC1 (configuration not stated) | 1 | 10 | + | 2 | 191 | i | 0
CC1(C)CC(=O)C=C(Nc2ccc(C(=O)O)cc2)C1 | 1 | -24 | + | 1 | 76 | i | 0
O=C1C(=Cc2ccco2)CCCC1=Cc1ccco1 | . | -39 | i | 12* | . | i | 19*
COC(=O)c1c(NC(=O)C2(C)Cc3ccccc3C(=O)O2)sc2c1CCCC2 (configuration not stated) | 1 | 16 | + | 1 | 832 | i | 0
COc1cc(C(=O)NC2CC2)cc(OC)c1OC | . | 16 | i | . | . | . | .
CCC(C)NC(=S)Nc1ccc2nc(N3CCN(CC)CC3)cc(C)c2c1 (configuration not stated) | 1 | -12 | + | -2 | 470 | i | 0
CCOC(=O)C1=NN(C(=O)c2ccc(OC)cc2)C(O)(c2ccc(Cl)cc2)C1 (configuration not stated) | 6 | -27 | + | 1 | 197 | i | 0
O=C1/C(=C\c2ccco2)SC(=S)N1C1CCCCC1 | -5 | . | . | . | 113 | . | .
Cc1cc(C)c2nc(SCC(=O)Nc3ccccc3N3CCOCC3)c(C#N)cc2c1 | 2 | 20 | + | -2 | 649 | i | 0
COc1ccc(OC)c(-n2c(N)c(C(=O)NCC3CCCO3)c3nc4ccccc4nc32)c1 (configuration not stated) | . | -10 | i | -2 | . | . | .
Fc1cccc(Cc2c(-c3cccc(Cl)c3)nc3ccc(Cl)cn23)c1 | . | -12 | i | . | . | . | .
COc1ccc(-c2cc3ccccc3n2CC(O)CN2CCC(C)CC2)cc1 (configuration not stated) | -1 | 16 | i | -3 | 144 | i | 0
